This note sets out measurements from ChEMBL document CHEMBL4376893, “Identification of Psychoplastogenic N,N-Dimethylaminoisotryptamine (isoDMT) Analogues through Structure-Activity Relationship Studies” (2020).

Assay [1] deals with Cortical neurone. Briefly: Induction of dendritogenesis in Sprague-Dawley rat cortical neurons assessed as dendritic arbor complexity at 10 uM after 1 hr supplemented with fresh neurobasal medium measured after 71 hrs by Alexa Fluor 488 dye based imaging analysis. It is filed as functional, cell-based. In a few lines:
(§1)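 Cortical neurons from timed-pregnant Sprague Dawley rats, about 15,000 cells/well in B27 Neurobasal. On DIV3, dosed 1 h at 0.1% DMSO (10 μM standard; 10 pM–10 μM in concentration-response runs), then medium replaced and grown 71 h. PFA-fixed, MAP2 immunostained with Alexa Fluor 488 secondary, 20x imaging. Blinded Sholl analysis, Nmax = maximum crossings; ≥6 wells over 2 plates from independent dams.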

A further assay is filed under the species Danio rerio. Briefly: Induction of acute behavioural changes in wild type zebrafish Singapore at 7 days post-fertilization stage after 1 hr by imaging analysis. In kind it is functional. A digest of the protocol:
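Wild-type Singapore larvae at 7 dpf, 8 per well in 300 μL egg water, rested 1 h at RT. DMSO stocks added (0.4% DMSO), then 1 h RT incubation. After 5 min dark acclimation, a 17-min acoustic/visual stimulus battery was run under IR video. Locomotion was taken as changed pixels. Random-forest out-of-bag accuracy versus vehicle wells was used, n = 21 wells.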

In assay [2] the test system is Mus musculus. In words: Induction of head-twitch response in C57BL/6J mouse assessed as reduction in hallucinogenic potential at 1 to 50 mg/kg, iv measured after 20 mins. In kind it is functional, organism-based.
For assay [3], the system named is Cortical neurone. Briefly: Induction of dendritogenesis in Sprague-Dawley rat cortical neurons assessed as increase in dendritic arbor complex at 1 nM after 1 hr supplemented with fresh neurobasal medium measured after 71 hrs by Alexa Fluor 488 dye based imaging analysis. It is filed as functional, cell-based. In a few lines: as §1
The test system of assay [4] is Mus musculus. In words: Induction of head-twitch response in iv dosed C57BL/6J mouse assessed as reduction in hallucinogenic potential measured after 20 mins. It is filed as functional, organism-based.
The target of assay [5] is 5-hydroxytryptamine receptor 2A (Rattus norvegicus) (UniProt P14842). The settings on record: Sprague-Dawley, 1 uM.
Chain of 5-hydroxytryptamine receptor 2A (Rattus norvegicus) (P14842 whole entry): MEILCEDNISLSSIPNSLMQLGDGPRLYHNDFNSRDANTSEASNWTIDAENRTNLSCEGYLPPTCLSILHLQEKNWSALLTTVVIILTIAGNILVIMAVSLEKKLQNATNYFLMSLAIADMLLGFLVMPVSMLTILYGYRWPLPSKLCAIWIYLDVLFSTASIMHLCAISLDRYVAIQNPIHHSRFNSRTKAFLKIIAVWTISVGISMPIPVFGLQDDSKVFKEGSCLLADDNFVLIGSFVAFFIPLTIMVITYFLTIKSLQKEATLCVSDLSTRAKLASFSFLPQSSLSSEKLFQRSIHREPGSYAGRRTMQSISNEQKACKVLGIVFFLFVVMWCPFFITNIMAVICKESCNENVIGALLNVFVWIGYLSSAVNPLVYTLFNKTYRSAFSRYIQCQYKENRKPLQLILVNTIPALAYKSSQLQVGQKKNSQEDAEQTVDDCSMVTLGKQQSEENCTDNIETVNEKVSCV

Active and inactive are the calls of the source. The rule behind the calls is not given here.

Turning to `CN(C)CCn1ccc2ccc(F)cc21`, the result with Cortical neurone [1] was Active.

Turning to `CN(C)CCn1ccc2cc(F)ccc21`, the outcome in the assay on Cortical neurone [1] was Active.

Turning to `CN(C)CCn1ccc2cccc(F)c21`, in the assay with Cortical neurone [1], the result was Active.

Consider `CN(C)CCn1c2ccccc2c2ccccc21`, for which, in the assay with Cortical neurone [1], the outcome was Active.

As for `COc1ccc2c(ccn2CCN(C)C)c1.O=C(O)/C=C/C(=O)O`, in the assay with Cortical neurone [1], the result was Active. Also, in the assay filed under Danio rerio, the Activity result was “Dose-dependent effect” and the ECmax was 200 µM. For the same molecule, the result in the assay with Mus musculus [2] was inactive.

Turning to `CN(C)CCn1ccc2ccc(OCc3ccccc3)cc21`, in the assay on Cortical neurone [1], the outcome was Active.

As to `COc1ccc2c(CCN(C)C)c[nH]c2c1`, in the assay filed under Danio rerio, the Activity entry was “Dose-dependent effect” and the ECmax came out at 200 µM. Besides, the result in the assay with Mus musculus [2] was inactive.

Take `CN(C)CCc1c[nH]c2ccccc12`: the result in the assay with Cortical neurone [1] and in the assay on Cortical neurone [3] was Active.

For `COc1ccc2ccn(CCN(C)C)c2c1`, the outcome with Cortical neurone [1] and in the assay with Mus musculus [2] was Active. Also, in the assay listed under Danio rerio, the Activity entry is “Dose-dependent effect”. For the same molecule, in the assay listed under Danio rerio, the ECmax stood at 200 µM.

With `CN(C)CCn1ccc2ccccc21`, in the assay on Cortical neurone [1], the outcome was Active.

`CN(C)CCn1ccc2c(OCc3ccccc3)cccc21`: the result in the assay with Cortical neurone [1] was inactive.

On to `COc1ccc2[nH]cc(CCN(C)C)c2c1` [MEBUFOTENIN], for which, in the assay with Cortical neurone [3], the outcome was Active. Also, in the assay filed under Danio rerio, the Activity result was “Dose-dependent effect” and the ECmax was 200 µM. Further, in the assay on Mus musculus [4], the Activity result is “Dose-dependent effect”. Also, the inhibition entry in assay [5] was “Active”.

In the case of `CN(C)CCn1ccc2cc(OCc3ccccc3)ccc21`, in the assay on Cortical neurone [1], the outcome was Active.

On to `CN(C)CCn1cnc2ccccc21`, for which the result in the assay on Cortical neurone [1] was Active.

Take `COc1cccc2ccn(CCN(C)C)c12`: in the assay with Cortical neurone [1], the outcome was Active.

For the molecule `CN(C)CCc1cn(C)c2ccccc12`, the outcome in the assay with Cortical neurone [1] was Active.

For the molecule `CN(C)CCn1ccc2c(F)cccc21`, the outcome in the assay on Cortical neurone [1] was inactive.

On to `CC(C)CCn1ccc2ccccc21`, for which the result with Cortical neurone [1] was inactive.

Consider `COc1cccc2c1ccn2CCN(C)C`, for which, in the assay with Cortical neurone [1], the result was inactive.

With `CNC1(c2ccccc2Cl)CCCCC1=O` (stereo unspecified), the result in the assay on Cortical neurone [3] was Active.

With `CN(C)CCn1cccc1`, in the assay with Cortical neurone [1], the result was Active.

`CN(C)CCn1ccc2cccc(OCc3ccccc3)c21`: the outcome with Cortical neurone [1] was Active.

In the case of `CN(C)C(=O)Cn1ccc2ccccc21`, the outcome in the assay on Cortical neurone [1] was inactive.
